Measured values collected from several papers.
Each line is one published result; the experiments were not run side by side.
Organism: Trypanosoma brucei
Effect on: parasite growth

SMILES	test	test system	conditions	quantity	value
O=[N+]([O-])c1c(CS(=O)(=O)c2ccccc2)nc2c(-c3cccc(C(F)(F)F)c3)cc(Cl)cn12	resazurin		trypomastigote	IC50	40 to 160 nM
Cc1ccc(C(=O)Nc2ccc(S(=O)(=O)O)c3cc(S(=O)(=O)O)cc(S(=O)(=O)O)c23)cc1NC(=O)c1cccc(NC(=O)Nc2cccc(C(=O)Nc3cc(C(=O)Nc4ccc(S(=O)(=O)O)c5cc(S(=O)(=O)O)cc(S(=O)(=O)O)c45)ccc3C)c2)c1	resazurin			IC50	60 nM
Clc1ccc2c(c1)N(CCCN1CCN(CCCc3ccccc3)CC1)c1ccccc1S2				EC50	775 nM
[O-][S+]1CCN(Cc2ccc(-c3ccc4ncnc(Nc5ccc(OCc6ccccc6)c(Cl)c5)c4c3)o2)CC1				EC50	631 nM
Cc1ccc2nc(-c3ccc(Cl)cc3)cn2c1			48 h	EC90	> 20000 nM
Nc1nc(N)c2nc(C(=O)NCc3ccccc3)cnc2n1	resazurin		10 µM, 72 h	inhibition	19%
CCS(=O)(=O)N(C)c1ccc(NC(=O)c2cccc(C(=N)N)c2)cc1OCc1ccc(C(=N)N)cc1				IC50	500 nM
COc1cc(Nc2nccc(Nc3ccc4c(C)n[nH]c4c3)n2)cc(OC)c1OC				EC50	631 nM
OC(c1ccccc1)c1ccccc1				EC50	> 100000 nM
NC(=O)C1CCN(C(=O)c2ccc(NCc3cnc4nc(N)nc(N)c4n3)cc2)CC1	resazurin		10 µM, 72 h	inhibition	12%
NC(=O)CN1C(=O)CNC2(C1=O)C1CC3CC(C1)CC2C3 (stereo not shown)			pH 7.4, blood stage	IC50	200000 nM
COC(=O)C1CCN(C(=O)c2ccc(NCc3cnc4nc(N)nc(N)c4n3)cn2)CC1	resazurin		10 µM, 72 h	inhibition	10%
Cc1ccc(C(=O)Nc2ccc(S(=O)(=O)O)c3cc(S(=O)(=O)O)cc(S(=O)(=O)O)c23)cc1NC(=O)c1cccc(NC(=O)Nc2cccc(C(=O)Nc3cc(C(=O)Nc4ccc(S(=O)(=O)O)c5cc(S(=O)(=O)O)cc(S(=O)(=O)O)c45)ccc3C)c2)c1	resazurin	RHODESIENSE STIB900		IC50	35 nM
CCOC(=O)C1CCCN1C(=O)c1ccc(NCc2cnc3nc(N)nc(N)c3n2)cc1 (stereo not shown)	resazurin		10 µM, 72 h	inhibition	30%
Cc1ccc2nc(-c3ccc(F)c(F)c3)c(CN3CCC(Cc4ccccc4)CC3)n2c1			48 h	EC50	16600 nM
CCCN1CCC(c2ccc(Nc3nc(Nc4cc(F)ccc4C(N)=O)c4cc[nH]c4n3)c(OC)c2)CC1				EC50	1580 nM

SMILES	test	test system	conditions	quantity	value
Nc1nc(N)c2nc(CNc3ccc(C(=O)c4ccccc4)cc3)cnc2n1	resazurin		10 µM, 72 h	inhibition	76%
CC1CS(=O)(=O)CCN1/N=C/c1ccc([N+](=O)[O-])o1 (stereo not shown)				IC50	3500 nM
Cc1ccc2nc(-c3ccc(F)c(F)c3)c(CN3CCN(C4CCCCC4)CC3)n2c1			48 h	EC90	> 20000 nM
COC(=O)C1CCN(C(=O)c2ccc(SCc3cnc4nc(N)nc(N)c4n3)nc2)CC1	resazurin		10 µM, 72 h	inhibition	16%
COc1cc(Nc2ncc3c(C)nc(-c4cccc(Oc5ccccc5)c4)n3n2)cc(OC)c1OC				EC50	794 nM
COc1ccc(CNC(=O)c2ccc(CNCc3cnc4nc(N)nc(N)c4n3)cc2)cc1OC	resazurin		10 µM, 72 h	inhibition	36%
COc1cc(N2CCN(C(C)C)CC2)ccc1Nc1nc(Nc2ccc(F)cc2C(N)=O)c2cc[nH]c2n1				EC50	200 nM
ClCCOC(c1ccccc1)c1ccccc1				EC50	32100 nM
Cc1cc(NC(=O)Nc2ccc3c(c2)OC(F)(F)O3)cc(C(F)(F)F)n1		RHODESIENSE STIB900		IC50	5100 nM
COc1ccc(-c2oc3ncnc(N)c3c2-c2ccc(NC(=O)Nc3cc(C(F)(F)F)ccc3F)cc2)cc1				EC50	1580 nM
COc1c(Br)cc(Br)cc1CN[C@H]1CCCN(c2nc3nc(Cl)ccc3[nH]2)C1				EC50	40 nM
COc1cc2c(cc1Nc1nc(Nc3ccsc3C(N)=O)c3cc[nH]c3n1)N(C(=O)CN(C)C)CCC2				EC50	631 nM
N=C(N)c1ccc(OCCCCCOc2ccc(C(=N)N)cc2)cc1				EC90	6.2 nM
CCOC(=O)C1CCN(C(=O)c2ccc(N(C)Cc3cnc4nc(N)nc(N)c4n3)cc2)CC1	resazurin		10 µM, 72 h	inhibition	47%
Fc1ccc(-c2ncn(C3CCNCC3)c2-c2ccnc(Oc3ccc(Oc4ccccc4)cc3)n2)cc1				EC50	794 nM
